An excerpt weighted towards active compounds, which were near 3.7% of everything screened.
KCNQ1 act = potentiates or activates the human KCNQ1 potassium channel. AID 2648. 0.35% of 310,000 active. B-score at 10 µM. CHO-K1 KCNQ1, thallium flux FluxOR fluorescence; stronger effect = higher value;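 active = fluorescence ratio B-score, a plate-corrected score, at least three library SD, with initial intensity B-score within 5 SD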
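assay system = KCNQ1-transfected CHO-K1 cells | medium = assay buffer with matched DMSO | probe or stimulus = depolarizing K+/Tl+ stimulus, K2SO4 and Tl2SO4 each 12.5 mM in 5x stock | dosing = single dose | incubation = dye 90 min, compound 20 min, room temperature | detection = kinetic FluxOR fluorescence, 10 s baseline plus 110 s post-stimulus | evaluation = ratio B score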
hERG rescue = shields human hERG channel from block by proarrhythmic agents. AID 1511. 0.51% of 310,000 active. activation (rescue from dofetilide block), less the hit threshold, % at 10 µM. CHO-hERG, FluxOR thallium flux, dofetilide IC70 present;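 active = activation above the mean of controls blocked by dofetilide plus 5 SD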;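 note: thallium influx through hERG after potassium depolarization seen as dye fluorescence rise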
KCNQ1 block = inhibitors of human KCNQ1 potassium channel; CHO-K1 KCNQ1, FluxOR thallium flux fluorescence; stronger effect = higher value; B-score at 10 µM; 1.3% of 310,000 active; AID 2642;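 active = compounds whose thallium flux B-score, printed positive for inhibition, exceeds three library SD while starting fluorescence stays within three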;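 note: channel opened by potassium depolarization with thallium stimulus after 20 min compound exposure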
Kir21 inh = blocks the mouse Kir2.1 inward-rectifier potassium channel; P35561; HEK293-Kir2.1, FluxOR thallium flux fluorescence; stronger effect = lower value; B-score at 10 µM; 0.85% of 310,000 active;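 active = fluorescence ratio B-score at or below minus 3 SD of library scores, with starting-brightness B-score within 2 SD, cut at about -4.2 in these data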;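 note: channel flux triggered by added potassium and thallium sulfate stimulus; B-score of peak minus minimum fluorescence over baseline after thallium stimulus; more negative B-score means stronger Kir2.1 block with less thallium influx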
Target sequence (P35561 whole entry, looked up): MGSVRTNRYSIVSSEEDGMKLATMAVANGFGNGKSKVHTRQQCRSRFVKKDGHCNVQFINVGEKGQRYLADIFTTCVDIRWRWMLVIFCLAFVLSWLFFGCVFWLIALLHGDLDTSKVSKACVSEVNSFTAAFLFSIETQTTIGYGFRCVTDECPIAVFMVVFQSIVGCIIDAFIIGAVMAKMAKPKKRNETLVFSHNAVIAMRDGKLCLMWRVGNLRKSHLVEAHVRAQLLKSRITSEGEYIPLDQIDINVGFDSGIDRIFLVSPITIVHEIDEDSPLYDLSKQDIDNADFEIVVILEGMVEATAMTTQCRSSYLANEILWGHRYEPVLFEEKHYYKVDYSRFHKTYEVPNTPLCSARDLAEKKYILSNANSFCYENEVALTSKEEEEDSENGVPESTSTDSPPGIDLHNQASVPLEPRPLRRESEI
KCNK3 block = human KCNK3 channel inhibition, primary screen; O14649; CHO-KCNK3 thallium flux, FluxOR fluorescence; stronger effect = lower value; B-score at 10 µM; 0.84% of 340,000 active; AID 602410;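 active = B-score under library mean minus 4 SD, starting fluorescence ratio at most library mean plus 5 SD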;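 note: more negative B-score means stronger inhibition of thallium flux through KCNK3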
KCNK9 inh = human KCNK9 channel inhibition; Q9NPC2; HEK293 KCNK9, FluxOR thallium flux fluorescence; stronger effect = lower value; B-score at 10 µM; 1.2% of 310,000 active; AID 488922;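 active = ratio B-score over 3 SD below the library mean, with starting fluorescence within 5 SD of its mean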;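 note: negative B-score means less thallium flux so channel inhibition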
KCNQ1 inh valid = confirmation of human KCNQ1 potassium channel inhibitors; KCNQ1 cell line, FluxOR thallium flux fluorescence; 93% of 1,600 active; shares compounds with KCNQ1 block; inhibition, % at 10 µM;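 active = primary screen active, with duplicate mean exceeding buffer control mean plus 3 SD of buffer wells, cut at about 28% in these data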;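 note: 0% = buffer control ratio and 100% = XE991 inhibitor control ratio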
CHO Tl flux = counter-screen for KCNQ1 inhibitors: effect in parental CHO cells. shares compounds with KCNQ1 block. parental CHO-K1, FluxOR thallium flux fluorescence ratio; stronger effect = lower value; zero means no signal rise above baseline. fluorescence ratio (Tl flux) at 10 µM. 21% of 1,600 active. AID 588366;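 active = mean of duplicate thallium-flux fluorescence ratios in parental host cells more than 5 SD below the buffer control mean, cut at about 0.38 in these data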;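 note: ratio is peak minus minimum fluorescence divided by baseline fluorescence; actives read low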
KCNQ1 APC inh = blocks human KCNQ1 current in automated patch clamp; shares compounds with KCNQ1 block; KCNQ1-CHO cells; calls only at 10 µM; 20% of 490 active; AID 624120;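 active = KCNQ1 current drop exceeding 3 SD of negative control wells, seen in both duplicate runs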;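 note: steady state current during a 2 s step from -80 to +40 mV; negative values mean current inhibition and positive values mean potentiation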
KCNQ2 inh = rat KCNQ2 inhibition in KCNQ1 inhibitor specificity screen; shares compounds with KCNQ1 block; KCNQ2 cells, FluxOR thallium flux fluorescence; inhibition, % at 10 µM; 71% of 1,600 active; AID 651746;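 active = mean percent inhibition of the KCNQ2 thallium signal more than 5 SD above the buffer-only control wells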;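 note: KCNQ2 expressed in CHO cells; 0% = buffer control wells and 100% = XE-991 inhibitor control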
KCNQ1 KCNE1 spec = human KCNQ1/KCNE1 inhibition in KCNQ1 specificity screen; shares compounds with KCNQ1 block; KCNQ1/KCNE1 cells, FluxOR thallium flux fluorescence; inhibition, % at 10 µM; 77% of 1,600 active; AID 652147;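 active = mean percent inhibition of duplicate wells above the buffer-only control mean plus 3 SD of those controls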;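 note: 0% = buffer only wells and 100% = XE-991 inhibitor control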
The depositor's hits bear a star.

Cc1ccc(S(=O)(=O)Nc2ccccc2CNc2ccc(Br)cn2)cc1 was read as KCNQ1 act inactive, hERG rescue -20, KCNQ1 block 7*, Kir21 inh -2.6, KCNK3 block inactive, KCNK9 inh -7.6*, KCNQ1 inh valid 109*, CHO Tl flux 0.37*, KCNQ2 inh 103%* and KCNQ1 KCNE1 spec 152%*.
Screening COc1cccc(N2C(=O)CC(N3CCC(c4nc5ccccc5[nH]4)CC3)C2=O)c1 (stereo not drawn) returned KCNQ1 act inactive, hERG rescue -23, KCNQ1 block inactive, Kir21 inh 0.04, KCNK3 block inactive and KCNK9 inh inactive.
For Cc1cc(Cl)ccc1NC(=O)CN1C(=O)NC2(CCCc3ccccc32)C1=O (stereo not drawn) the results were KCNQ1 act inactive, hERG rescue -14, KCNQ1 block inactive, Kir21 inh 0.25, KCNK3 block inactive and KCNK9 inh inactive.
For COC(=O)c1cc(S(=O)(=O)NCc2cccc(Br)c2)c[nH]1 the results were KCNQ1 act inactive, hERG rescue -4, KCNQ1 block inactive, Kir21 inh 0.01, KCNK3 block inactive and KCNK9 inh inactive.
`CC1(C)CC(=O)C2=C(C1)Nc1ccccc1NC2` gave KCNQ1 act inactive, hERG rescue -3, KCNQ1 block 7*, Kir21 inh -0.71, KCNK3 block inactive, KCNK9 inh inactive, KCNQ1 inh valid 0, CHO Tl flux 0.5, KCNQ2 inh inactive and KCNQ1 KCNE1 spec inactive.
`CC[C@@]1(C(=O)OC)N[C@H](CN(C)C(=O)c2ccc(C)cc2)[C@@H]2C(=O)N(C)C(=O)[C@@H]21` gave KCNK3 block inactive.
For CCC(C(=O)N(C(C)C)C(C)C)c1ccccc1 (stereo not drawn) the results were KCNK3 block inactive.
Screening O=C(Nc1ccc(OC(F)(F)F)cc1)Oc1ccccc1N1CCOCC1 returned KCNQ1 act inactive, hERG rescue -8, KCNQ1 block 6*, Kir21 inh -0.37, KCNK3 block inactive, KCNK9 inh inactive, KCNQ1 inh valid 50*, CHO Tl flux 0.5, KCNQ2 inh 70%* and KCNQ1 KCNE1 spec 39%*.
For N#Cc1ccc(NC(=S)Nc2ccccc2)cc1 the results were KCNQ1 act inactive, hERG rescue -8, KCNQ1 block 7*, Kir21 inh -0.08, KCNK3 block inactive, KCNK9 inh inactive, KCNQ1 inh valid 0, CHO Tl flux 0.61, KCNQ2 inh inactive and KCNQ1 KCNE1 spec 56%*.
For Cc1ccc(-c2[nH]ncc2C(=O)c2ccc(Br)cc2)c(O)c1 the results were KCNQ1 act inactive, hERG rescue -8, KCNQ1 block inactive, Kir21 inh -1.5, KCNK3 block inactive and KCNK9 inh inactive.
O=C(NCCOc1ccc(F)cc1)c1ccccc1SCc1ccccc1 was read as KCNQ1 act inactive, hERG rescue -25, KCNQ1 block 7*, Kir21 inh -1.4, KCNK3 block inactive, KCNK9 inh inactive, KCNQ1 inh valid 102*, CHO Tl flux 0.48, KCNQ1 APC inh active, KCNQ2 inh 106%* and KCNQ1 KCNE1 spec 169%*.
Screening CSc1ncc(C(=O)Nc2ccc(Br)cn2)c(C)n1 returned KCNQ1 act inactive, hERG rescue -7, KCNQ1 block inactive, Kir21 inh 0.82, KCNK3 block inactive and KCNK9 inh inactive.

Compound activity from PubChem BioAssay.
